The nature of data set [1]: Inhibition of Plasmodium falciparum HGXPRT at pH 7.4.
In data set [2] the test system is Plasmodium falciparum.
Data set [3] deals with Plasmodium falciparum. As to the kind of experiment: Antiplasmodial activity against Plasmodium falciparum 3D7. The format is functional, organism-based. The method, boiled down:
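P. falciparum 3D7 kept in erythrocyte culture. Triplicate cultures exposed to a range of purine base concentrations for 48 h, without radiolabel. Giemsa-stained blood smears examined by light microscopy to determine parasitemia. IC50 taken as the inhibition of growth, from counts of viable parasites.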

In data set [4] the test system is Plasmodium falciparum. The data set is described as follows: Inhibition of [3H]hypoxanthine uptake in Plasmodium falciparum 3D7. It counts as functional, organism-based. Conditions: 3D7, 48 h.
Data set [5] concerns Plasmodium falciparum. The source holds these as a separate data set.
Data set [6] deals with Plasmodium falciparum. The data set is described as follows: Inhibition of [3H]hypoxanthine uptake into Plasmodium falciparum 3D7 at 130 uM. The format is functional, organism-based.
For data set [7], the system named is Plasmodium falciparum. As to the kind of experiment: Antimalarial activity against Plasmodium falciparum 3D7 at 130 uM. The format is functional, organism-based.
For data set [8], the system named is Plasmodium falciparum. The data set is described as follows: Antimalarial activity against Plasmodium falciparum 3D7 at 120 uM. The format is functional, organism-based.
Data set [9] concerns Plasmodium falciparum. The data set is described as follows: Inhibition of [3H]hypoxanthine uptake into Plasmodium falciparum 3D7 at 120 uM. It counts as functional, organism-based.
Data set [10] has as its system Plasmodium falciparum. The data set is described as follows: Inhibition of [3H]hypoxanthine uptake into Plasmodium falciparum 3D7 at 125 uM. The format is functional, organism-based.
Data set [11] has as its system Plasmodium falciparum. As to the kind of experiment: Antimalarial activity against Plasmodium falciparum 3D7 at 125 uM. The format is functional, organism-based.
The nature of data set [12]: Inhibition of Toxoplasma gondii 6 oxopurine phosphoribosyl transferase.
Data set [13] has as its system Plasmodium falciparum. As to the kind of experiment: Antimalarial activity against Plasmodium falciparum. It counts as functional, organism-based. The method, boiled down: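 P. falciparum 3D7, a laboratory-adapted isolate, was kept in erythrocyte culture. Triplicate cultures were exposed to a range of purine base concentrations with 0.5 µCi/well [3H]hypoxanthine for 48 h, and label incorporation into nucleic acids was measured. Parallel cultures without label were run for 48 h, and parasitemia was read on Giemsa-stained smears by light microscopy. IC50 was derived for each read-out.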

The test system of data set [14] is Sphi609. The data set is described as follows: Inhibition of Escherichia coli Sphi609 cells expressing Plasmodium falciparum HGXPRT. The format is functional, cell-based.
The subject of data set [15] is Sphi609. As to the kind of experiment: Inhibition of Escherichia coli Sphi609 cells expressing human HGPRT. It counts as functional, cell-based.
Another data set relates to Plasmodium chabaudi. As to the kind of experiment: Inhibition of Plasmodium chabaudi 6 oxopurine phosphoribosyl transferase.
For a further data set, the system named is Plasmodium lophurae. As to the kind of experiment: Inhibition of Plasmodium lophurae 6 oxopurine phosphoribosyl transferase.
Substrate in data set [16]: Nc1nc2[nH]cnc2c(=O)[nH]1
As to conditions: Homo sapiens.

Substrate in data set [17]: Nc1nc2[nH]cnc2c(=S)[nH]1
As to conditions: Homo sapiens.

Substrate in data set [18]: Sc1ncnc2nc[nH]c12
Conditions: Homo sapiens.

Substrate in data set [19]: O=c1[nH]cnc2nc[nH]c12
As to conditions: Homo sapiens.

Substrate in data set [20]: Oc1ncnc2[nH]ncc12
Conditions: Homo sapiens.

Substrate in data set [21]: Nc1nc2[nH]cnc2c(=O)[nH]1
As to conditions: Homo sapiens. This is another data set of the same source.

Substrate in data set [22]: Nc1nc2[nH]cnc2c(=S)[nH]1
Conditions: Homo sapiens. This is another data set of the same source.

Substrate in data set [23]: Sc1ncnc2nc[nH]c12
Conditions: Homo sapiens. This is another data set of the same source.

Substrate in data set [24]: Nc1nc(O)c2[nH]nnc2n1
As to conditions: Homo sapiens.

Substrate in data set [25]: O=c1[nH]cnc2nc[nH]c12
As to conditions: Homo sapiens. The source holds these as a separate data set.

Substrate in data set [26]: Oc1ncnc2[nH]ncc12
As to conditions: Homo sapiens. This is another data set of the same source.

Active and inactive are the calls of the source. The calls are words filed in the database; no cut-off is given here.

By Ki is commonly meant the dissociation constant of the complex between target and ligand, obtained from inhibition or displacement. Low values mean higher affinity, high ones lower affinity. As for `O=c1[nH]c(=O)c2nn[nH]c2[nH]1`, the Ki in [1] is not below 100 µM.

Usually Km stands for the concentration of substrate that gives half-maximal velocity. Usually IC50 stands for the point on the concentration scale where inhibition reaches its midpoint. With `O=c1[nH]cnc2[nH]nnc12`, the Km was 25.6 µM in the data set with Plasmodium falciparum [2] and 145 µM in the data set on Plasmodium falciparum [5]. The figures for the IC50 with Plasmodium falciparum [3] and in the data set with Plasmodium falciparum [4] were 38 µM and 90 µM, respectively.

Turning to `O=c1[nH]c(=O)c2nc[nH]c2[nH]1`, the result in the data set with Plasmodium falciparum [6] and with Plasmodium falciparum [7] was inactive. In addition, the Michaelis constant (Km) amounted to 189 µM in the data set with Plasmodium falciparum [2] and 420 µM in the data set on Plasmodium falciparum [5].

Turning to `O=c1[nH]c(=S)c2nc[nH]c2[nH]1`, in the data set with Plasmodium falciparum [2], the Km worked out at 82 µM. The outcome with Plasmodium falciparum [8] and in the data set with Plasmodium falciparum [9] was inactive.

Turning to `O=c1[nH]c(S)nc2[nH]cnc12`, the outcome with Plasmodium falciparum [10] and in the data set on Plasmodium falciparum [11] was inactive.

In data set [12], `Nc1nc2ncnc-2c[nH]1` [2-AMINOPURINE] had a Ki of 60 µM.

Turning to `Nc1nc(Cl)c2nc[nH]c2n1` [6-CHLOROGUANINE], the Km with Plasmodium falciparum [2] stood at 176 µM. Moreover, the IC50 in the data set on Plasmodium falciparum [3] was 10 µM; in the data set on Plasmodium falciparum [4] it was 67 µM.

Take `Nc1nc(O)c2[nH]nnc2n1` [8-AZAGUANINE]: the Michaelis-Menten constant (Km) is 12.6 µM in the data set on Plasmodium falciparum [2] and 26.6 µM in the data set with Plasmodium falciparum [5]. Also, the values for the half-maximal inhibitory concentration (IC50) in the data set on Plasmodium falciparum [3] and with Plasmodium falciparum [4] were 18 µM and 6.6 µM, respectively.

For `Oc1ncnc2[nH]ncc12` [ALLOPURINOL], the values for the Km in the data set with Plasmodium falciparum [2] and in the data set on Plasmodium falciparum [5] were 10.5 µM and 11.7 µM, respectively. Also, the IC50 in the data set with Plasmodium falciparum [4] was not below 150 µM. For the same molecule, the result with Plasmodium falciparum [13] was inactive.

With `Nc1nc2[nH]cnc2c(=O)[nH]1` [GUANINE], the Km in the data set with Plasmodium falciparum [2] came out at 0.83 µM; in the data set with Plasmodium falciparum [5], 1.4 µM. Besides, the concentration for half-maximal inhibition (IC50) in the data set with Plasmodium falciparum [3] is 60 µM; with Plasmodium falciparum [4], 35.3 µM.

Take `O=c1[nH]cnc2nc[nH]c12` [HYPOXANTHINE]: the Km came to 0.07 µM with Plasmodium falciparum [2] and 0.9 µM in the data set with Plasmodium falciparum [5]. Half-maximal inhibition in the data set on Plasmodium falciparum [4] (IC50) was put at 4.2 µM.

Regarding `Sc1ncnc2nc[nH]c12` [MERCAPTOPURINE ANHYDROUS], the Km turned out to be 0.02 µM in the data set with Plasmodium falciparum [2] and 1.6 µM with Plasmodium falciparum [5]. Further, the IC50 was 2 µM in the data set on Plasmodium falciparum [3] and 1.3 µM with Plasmodium falciparum [4]. Further, the outcome in the data set with Sphi609 [14], in the data set on Sphi609 [15], with Plasmodium chabaudi and in the data set with Plasmodium lophurae was Active.

For `Nc1nc2[nH]cnc2c(=S)[nH]1` [THIOGUANINE], the Km in the data set with Plasmodium falciparum [2] worked out at 0.75 µM; with Plasmodium falciparum [5] it was 1.9 µM. Moreover, the figures for the IC50 in the data set on Plasmodium falciparum [3] and with Plasmodium falciparum [4] were 10 µM and 21.3 µM, respectively. Also, the outcome in the data set with Sphi609 [14], with Sphi609 [15], with Plasmodium chabaudi and in the data set on Plasmodium lophurae was Active.

B1: Hypoxanthine-guanine phosphoribosyltransferase (Homo sapiens), P00492 (protein)
chain: MATRSPGVVISDDEPGYDLDLFCIPNHYAEDLERVFIPHGLIMDRTERLARDVMKEMGGHHIVALCVLKGGYKFFADLLDYIKALNRNSDRSIPMTVDFIRLKSYCNDQSTGDIKVIGGDDLSTLTGKNVLIVEDIIDTGKTMQTLLSLVRQYNPKMVKVASLLVKRTPRSVGYKPDFVGFEIPDKFVVGYALDYNEYFRDLNHVCVISETGKAKYKA
For B1, the Michaelis-Menten constant (Km) in [16] amounted to 1.9 µM; in data set [17], 5.9 µM; in [18], 3 µM; in data set [19], 3.1 µM; in [20] it was 135 µM; in [21] it was 1.9 µM. Moreover, the Km worked out at 1.7 µM in [22]; 1.15 µM in data set [23]; 72 µM in [24]; 3.4 µM in data set [25]; 47.9 µM in data set [26].

The values are drawn from ChEMBL document CHEMBL1138206, “Lead compounds for antimalarial chemotherapy: purine base analogs discriminate between human and P. falciparum 6-oxopurine phosphoribosyltransferases” (J Med Chem, 2006).
